Source: ChEMBL document CHEMBL4011623, “Development of 1-((1,4-trans)-4-Aryloxycyclohexyl)-3-arylurea Activators of Heme-Regulated Inhibitor as Selective Activators of the Eukaryotic Initiation Factor 2 Alpha (eIF2α) Phosphorylation Arm of the Integrated Endoplasmic Reticulum Stress Response” (J Med Chem, 2017)
Activity calls are given as the source filed them. The rule behind the calls is not given here.

Tests used:
[1] = target: Eukaryotic translation initiation factor 2-alpha kinase 1 (Mus musculus) (UniProt Q9Z2R9); experiment: Activation of HRI in mouse KLN cells transfected with 5'UTR of ATF-4 mRNA fused firefly luciferase mRNA and 5'UTR lacking uORF fused renila luciferase mRNA assessed as increase in eIF2alpha phosphorylation by measuring ratio of firefly luciferase to renila luciferase at 1.25 uM after 16 hrs; assay type: cell-based
Eukaryotic translation initiation factor 2-alpha kinase 1 (Mus musculus), sequence (Q9Z2R9 whole entry, the tested form may be a part): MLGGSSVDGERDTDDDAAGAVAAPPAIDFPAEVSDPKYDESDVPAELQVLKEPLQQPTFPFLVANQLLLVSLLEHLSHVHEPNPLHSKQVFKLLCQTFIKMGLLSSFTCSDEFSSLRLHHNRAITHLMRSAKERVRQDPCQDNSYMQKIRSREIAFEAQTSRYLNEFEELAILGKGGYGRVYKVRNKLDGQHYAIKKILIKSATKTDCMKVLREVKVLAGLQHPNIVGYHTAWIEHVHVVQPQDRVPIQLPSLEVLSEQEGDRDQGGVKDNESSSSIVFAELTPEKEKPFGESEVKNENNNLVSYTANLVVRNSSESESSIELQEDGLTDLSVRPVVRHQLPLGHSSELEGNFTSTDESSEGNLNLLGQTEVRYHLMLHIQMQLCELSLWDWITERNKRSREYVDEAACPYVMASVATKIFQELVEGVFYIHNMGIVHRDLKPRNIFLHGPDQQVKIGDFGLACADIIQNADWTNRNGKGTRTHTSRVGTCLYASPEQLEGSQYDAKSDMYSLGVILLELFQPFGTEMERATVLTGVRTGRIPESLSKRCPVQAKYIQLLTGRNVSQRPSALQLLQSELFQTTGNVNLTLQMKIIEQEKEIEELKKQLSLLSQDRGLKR

[2] = Antiproliferative activity against human CRL2813 cells after 5 days by sulforhodamine B assay; assay type: functional, cell-based; settings: CRL2813, 120 h
Method in brief: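 CRL-2813 melanoma cells grown 5 days with 0.5–20 μM compound, then fixed in cold 10% TCA and stained with sulforhodamine B. Bound dye measured. Growth % = 100×(T−T0)/(C−T0), with T0 at time zero. IC50 is the concentration giving 50% growth inhibition.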

[3] = target: Eukaryotic translation initiation factor 2-alpha kinase 1 (Homo sapiens) (UniProt Q9BQI3); experiment: Activation of HRI in human CRL2813cells assessed as decrease in cyclin D1 protein expression at 5 uM after 8 hrs by Western blot analysis
Eukaryotic translation initiation factor 2-alpha kinase 1 (Homo sapiens), sequence (Q9BQI3 whole entry): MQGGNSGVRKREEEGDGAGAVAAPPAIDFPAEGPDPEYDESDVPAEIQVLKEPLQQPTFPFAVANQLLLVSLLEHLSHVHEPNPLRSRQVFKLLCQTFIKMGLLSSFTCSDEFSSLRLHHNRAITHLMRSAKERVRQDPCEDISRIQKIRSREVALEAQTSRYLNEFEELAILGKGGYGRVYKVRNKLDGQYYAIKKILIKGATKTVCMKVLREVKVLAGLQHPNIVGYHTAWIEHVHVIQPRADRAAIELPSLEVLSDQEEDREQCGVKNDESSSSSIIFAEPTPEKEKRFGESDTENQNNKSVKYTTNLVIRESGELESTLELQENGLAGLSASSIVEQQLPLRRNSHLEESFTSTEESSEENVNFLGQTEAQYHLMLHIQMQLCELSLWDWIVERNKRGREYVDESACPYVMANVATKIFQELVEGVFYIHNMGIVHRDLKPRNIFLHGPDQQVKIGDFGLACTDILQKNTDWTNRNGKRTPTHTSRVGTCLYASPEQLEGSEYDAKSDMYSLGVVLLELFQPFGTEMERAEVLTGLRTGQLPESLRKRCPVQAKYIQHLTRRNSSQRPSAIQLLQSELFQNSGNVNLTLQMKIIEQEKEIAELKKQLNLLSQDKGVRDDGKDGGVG
Method in brief: (§1)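 CRL-2813 cells at 70% confluence in serum-containing, antibiotic-free medium; treated at 5 μM for 8 h. Lysed in M-PER on ice for 30 min, equal protein by BCA, SDS-PAGE and immunoblot for CHOP, cyclin D1 and β-actin. Blots representative of three independent experiments.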

[4] = target: Eukaryotic translation initiation factor 2-alpha kinase 1 (Homo sapiens) (UniProt Q9BQI3); experiment: Activation of HRI in human CRL2813 cells assessed as increase in CHOP protein expression at 5 uM after 8 hrs by Western blot analysis; assay type: cell-based; method in brief: as §1
[5] = target: Eukaryotic translation initiation factor 2-alpha kinase 1 (Homo sapiens) (UniProt Q9BQI3); experiment: Activation of HRI in human CRL2813 cells assessed as increase in eIF2alpha phosphorylation at 5 uM after 2 hrs by Western blot analysis; assay type: cell-based
Method in brief: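 Adherent CRL-2813 melanoma cells exposed to 5 μM for 2 h. Lysates immunoblotted with anti-phosphoserine-51 eIF2α and anti-total eIF2α antibodies after BCA normalization and SDS-PAGE. Gels representative of three independent experiments.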

[6] = Effect on beta actin protein expression in human CRL2813 cells at 5 uM after 8 hrs by Western blot analysis; assay type: ADME, cell-based; settings: crl2813, 8 h; method in brief: as §1
[7] = target: Eukaryotic translation initiation factor 2-alpha kinase 1 (Mus musculus) (UniProt Q9Z2R9); experiment: Activation of HRI in mouse KLN cells transfected with 5'UTR of ATF-4 mRNA fused firefly luciferase mRNA and 5'UTR lacking uORF fused renila luciferase mRNA assessed as increase in eIF2alpha phosphorylation by measuring ratio of firefly luciferase to renila luciferase after 16 hrs; assay type: cell-based
[8] = target: Eukaryotic translation initiation factor 2-alpha kinase 1 (Homo sapiens) (UniProt Q9BQI3); experiment: Activation of HRI in human CRL2813 cells assessed as induction of CHOP mRNA level at 5 uM by real-time PCR relative to 18S RNA; assay type: cell-based
Method in brief: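 Fold induction of CHOP mRNA in cells treated at 5 μM, normalized to 18S RNA and expressed relative to DMSO (set to 1). Triplicate samples, three independent experiments, mean ± SEM.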

[9] = target: Eukaryotic translation initiation factor 2-alpha kinase 1 (Mus musculus) (UniProt Q9Z2R9); experiment: Activation of HRI in mouse KLN cells transfected with 5'UTR of ATF-4 mRNA fused firefly luciferase mRNA and 5'UTR lacking uORF fused renila luciferase mRNA assessed as increase in eIF2alpha phosphorylation by measuring ratio of firefly luciferase to renila luciferase at 5 uM after 16 hrs; assay type: cell-based
[10] = Antitumor activity against human CRL2813 cells xenografted in NU008 nude mouse assessed as tumor growth inhibition at 37.5 mg/kg, ip qd administered for 4 days followed by 4 days off and 3 days on for total 28 days relative to control; assay type: functional; settings: read-out: TGI
Method in brief: (§2)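 Male nude mice injected s.c. with CRL-2813 cells; once tumors reached 100–150 mm3, randomized into groups of nine. Given i.p. q.d. at 150 or 37.5 mg/kg (4 days on, 4 off, 3 on; 28 days total) in NMP/Cremophor EL/water at 1 μl/g. Vehicle controls received the mixture alone. Body weight measured twice weekly; tumors by caliper weekly. Mean ± SEM.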

Mus musculus [11] = experiment: Cardiotoxicity in NU008 nude mouse xenografted with human CRL2813 cells at 150 mg/kg, ip qd administered for 4 days followed by 4 days off and 3 days on for total 28 days; assay type: toxicity, organism-based; settings: in vivo
Method in brief: (§3)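 Xenograft-bearing nude mice dosed i.p. on the 28-day intermittent schedule (150 or 37.5 mg/kg in NMP/Cremophor EL/water). Euthanized at the end of treatment; organs harvested, fixed and examined histopathologically.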

Mus musculus [12] = experiment: Induction of eIF2alpha phosphorylation in tumor of NU008 nude mouse xenografted with human CRL2813 cells at 37.5 to 150 mg/kg, ip qd administered for 3 days by Western blot analysis; assay type: functional, organism-based
Method in brief: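 Mice bearing ~200 mm3 CRL-2813 xenografts injected on three consecutive days with vehicle or the same doses used in the efficacy study. Tumors excised, lysed and immunoblotted for phosphorylated and total eIF2α.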

[13] = Antitumor activity against human CRL2813 cells xenografted in NU008 nude mouse assessed as tumor growth inhibition at 150 mg/kg, ip qd administered for 4 days followed by 4 days off and 3 days on for total 28 days relative to control; assay type: functional; settings: read-out: TGI; method in brief: as §2
Mus musculus [14] = experiment: Toxicity in NU008 nude mouse xenografted with human CRL2813 cells assessed as histopathologic change in spleen at 150 mg/kg, ip qd administered for 4 days followed by 4 days off and 3 days on for total 28 days; assay type: organism-based; settings: in vivo; method in brief: as §3
CRL2813 = experiment: Antitumor activity against human CRL2813 cells xenografted in ip dosed NU008 nude mouse assessed as tumor growth inhibition administered qd for 4 days followed by 4 days off and 3 days on for total 28 days; assay type: functional, organism-based; method in brief: as §2
Mus musculus [15] = experiment: Neurotoxicity in NU008 nude mouse xenografted with human CRL2813 cells at 150 mg/kg, ip qd administered for 4 days followed by 4 days off and 3 days on for total 28 days; assay type: toxicity, organism-based; settings: in vivo; method in brief: as §3
[16] = Apparent half life in NU008 nude mouse xenografted with human CRL2813 cells at 40 mg/kg, ip by LC-MS analysis; assay type: ADME, organism-based; settings: in vivo, read-out: t1/2(app) (converted)
Method in brief: (§4)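 Single i.p. dose of 40 mg/kg. Blood sampled before and at 0.5, 1, 2, 4, 6, 24, 48 and 72 h, mixed with 0.1% EDTA. Whole-blood levels quantified by LC-MS/MS (C18 column at 45 °C) against a standard curve. At least three mice per time point, mean ± SEM.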

Mus musculus [17] = experiment: Nephrotoxicity in NU008 nude mouse xenografted with human CRL2813 cells at 150 mg/kg, ip qd administered for 4 days followed by 4 days off and 3 days on for total 28 days; assay type: toxicity, organism-based; settings: in vivo; method in brief: as §3
Mus musculus [18] = experiment: Toxicity in NU008 nude mouse xenografted with human CRL2813 cells assessed as histopathologic change in bone marrow at 150 mg/kg, ip qd administered for 4 days followed by 4 days off and 3 days on for total 28 days; assay type: organism-based; settings: in vivo; method in brief: as §3
Mus musculus [19] = experiment: Toxicity in NU008 nude mouse xenografted with human CRL2813 cells assessed as body weight change at 37.5 mg/kg, ip qd administered for 4 days followed by 4 days off and 3 days on for total 28 days; assay type: organism-based; settings: in vivo; method in brief: as §2
[20] = Tmax in NU008 nude mouse xenografted with human CRL2813 cells at 40 mg/kg, ip by LC-MS analysis; assay type: ADME, organism-based; settings: in vivo; method in brief: as §4
Mus musculus [21] = experiment: Hepatotoxicity in NU008 nude mouse xenografted with human CRL2813 cells at 150 mg/kg, ip qd administered for 4 days followed by 4 days off and 3 days on for total 28 days; assay type: toxicity, organism-based; settings: in vivo; method in brief: as §3
Mus musculus [22] = experiment: Toxicity in NU008 nude mouse xenografted with human CRL2813 cells assessed as body weight change at 150 mg/kg, ip qd administered for 4 days followed by 4 days off and 3 days on for total 28 days; assay type: organism-based; settings: in vivo; method in brief: as §2

| Compound | Ratio [1] | IC50 [2] [nM] | Activity [3] | Activity [4] | Activity [5] | Activity [6] | Activity [7] | fold change (FC) [8] | Ratio [9] | further results |
| --- | --- | --- | --- | --- | --- | --- | --- | --- | --- | --- |
| O=C(Nc1cccc(OC(F)(F)F)c1)N[C@H]1CC[C@H](Oc2ccc(C(F)(F)F)cc2)CC1 | 5.2 | 920 | Active | Active | Active | Non-Toxic | Dose-dependent effect | 11.9 | 13.6 |  |
| N#Cc1ccc(NC(=O)N[C@H]2CC[C@H](Oc3ccc(C(F)(F)F)cc3)CC2)cc1 | 3.38 | 490 | Active | Active | Active | Non-Toxic | Dose-dependent effect | 12.8 | 11.6 |  |
| N#Cc1ccc(NC(=O)N[C@H]2CC[C@H](Oc3ccc(C(F)(F)F)cc3)CC2)cc1C#N | 5.54 | 2010 | Active | Active | Active | Non-Toxic | Dose-dependent effect | 6.21 | 7.75 |  |
| O=C(Nc1cccc(C(F)(F)F)c1)N[C@H]1CC[C@H](Oc2ccc(C(F)(F)F)cc2)CC1 | 3.23 | 540 | Active | Active | Active | Non-Toxic | Dose-dependent effect | 4.72 | 10.2 |  |
| O=C(Nc1cc(C(F)(F)F)cc(C(F)(F)F)c1)N[C@H]1CC[C@H](Oc2ccc(C(F)(F)F)cc2)CC1 | 8.58 | 450 | Active | Active | Active | Non-Toxic | Dose-dependent effect | 14.5 | 30.7 |  |
| N#Cc1cc(NC(=O)N[C@H]2CC[C@H](Oc3ccc(C(F)(F)F)cc3)CC2)cc(C(F)(F)F)c1 | 5.65 | 250 | Active | Active | Active | Non-Toxic | Dose-dependent effect | 9.87 | 13.2 | inhibition in vivo at 37.5 mg/kg [10]: 50%; Activity (Mus musculus [11]): Non-Toxic; Activity (Mus musculus [12]): Active; inhibition in vivo at 150 mg/kg [13]: 90%; Activity (Mus musculus [14]): Non-Toxic; TGI (CRL2813): Dose-dependent effect; Activity (Mus musculus [15]): Non-Toxic; half-life [16]: 40 h; Activity (Mus musculus [17]): Non-Toxic; Activity (Mus musculus [18]): Non-Toxic; Activity (Mus musculus [19]): < 10%; Tmax [20]: 6 to 24 h; Activity (Mus musculus [21]): Non-Toxic; Activity (Mus musculus [22]): < 10% |
